According to ChEMBL document CHEMBL5674876, “Epigenetic Activation of Pro-angiogenic Signaling Pathways in Human Endothelial Progenitors Increases Vasculogenesis” (Stem Cell Reports, 2017):
Activity calls are given as the source filed them.

Key:
[1] = system: Umbilical cord derived endothelial colony forming cell; test: Activation of WNT pro-angiogenic pathway in human umbilical cord derived endothelial colony forming cells by measuring TCF7L1 level in presence of panobinostat by qRT-PCR analysis; assay type: cell-based; details: filed as activator
[2] = system: Umbilical cord derived endothelial colony forming cell; test: Activation of WNT pro-angiogenic pathway in human umbilical cord derived endothelial colony forming cells by measuring JAG1 level in presence of panobinostat by qRT-PCR analysis; assay type: cell-based; details: filed as activator
[3] = system: Umbilical cord derived endothelial colony forming cell; test: Activation of WNT pro-angiogenic pathway in human umbilical cord derived endothelial colony forming cells by measuring MML1 level in presence of panobinostat by qRT-PCR analysis; assay type: cell-based; details: filed as activator
[4] = system: Umbilical cord derived endothelial colony forming cell; test: Activation of WNT pro-angiogenic pathway in human umbilical cord derived endothelial colony forming cells by measuring EGR1 level in presence of panobinostat by qRT-PCR analysis; assay type: cell-based; details: filed as activator
HUVEC [5] = test: Downregulation of DKK1 in human umbilical cord derived endothelial colony forming cells by qRT-PCR analysis; assay type: functional, cell-based
HUVEC [6] = test: Downregulation of SEMA3A in human umbilical cord derived endothelial colony forming cells by qRT-PCR analysis; assay type: functional, cell-based
HUVEC [7] = test: Effect on pro-angiogenic property in human umbilical cord derived endothelial colony forming cells assessed as increase in VEGFR1 protein level by Western blotting analysis; assay type: functional, cell-based
HUVEC [8] = test: Effect on pro-angiogenic property in human umbilical cord derived endothelial colony forming cells assessed as increase in VEGFR2 protein phosphorylation by Western blotting analysis; assay type: functional, cell-based
HUVEC [9] = test: Effect on pro-angiogenic property in human umbilical cord derived endothelial colony forming cells assessed as increase in intracellular NOTCH protein phosphorylation by Western blotting analysis; assay type: functional, cell-based
HUVEC [10] = test: Effect on pro-angiogenic property in human umbilical cord derived endothelial colony forming cells assessed as increase in intracellular CXCR4 protein phosphorylation by Western blotting analysis; assay type: functional, cell-based
HUVEC [11] = test: Effect on pro-angiogenic property in human umbilical cord derived endothelial colony forming cells assessed as increase in AKT protein phosphorylation by Western blotting analysis; assay type: functional, cell-based
HUVEC [12] = test: Effect on pro-angiogenic property in human umbilical cord derived endothelial colony forming cells assessed as increase in ERK1 protein phosphorylation by Western blotting analysis; assay type: functional, cell-based
HUVEC [13] = test: Effect on pro-angiogenic property in human umbilical cord derived endothelial colony forming cells assessed as increase in ERK2 protein phosphorylation by Western blotting analysis; assay type: functional, cell-based
HUVEC [14] = test: Effect on pro-angiogenic property in human umbilical cord derived endothelial colony forming cells assessed as increase in VEGFR2 protein level by Western blotting analysis; assay type: functional, cell-based
HUVEC [15] = test: Effect on pro-angiogenic property in human umbilical cord derived endothelial colony forming cells assessed as increase in FZD7 level in presence of panobinostat by qRT-PCR analysis; assay type: functional, cell-based
HUVEC [16] = test: Effect on pro-angiogenic property in human umbilical cord derived endothelial colony forming cells assessed as increase in KDR level in presence of panobinostat by qRT-PCR analysis; assay type: functional, cell-based
HUVEC [17] = test: Effect on pro-angiogenic property in human umbilical cord derived endothelial colony forming cells assessed as increase in DLL4 level in presence of panobinostat by qRT-PCR analysis; assay type: functional, cell-based
HUVEC [18] = test: Effect on pro-angiogenic property in human umbilical cord derived endothelial colony forming cells assessed as increase in HEY2 level in presence of panobinostat by qRT-PCR analysis; assay type: functional, cell-based
HUVEC [19] = test: Effect on pro-angiogenic property in human umbilical cord derived endothelial colony forming cells assessed as increase in CXCR4 level by qRT-PCR analysis; assay type: functional, cell-based
HUVEC [20] = test: Effect on pro-angiogenic property in human umbilical cord derived endothelial colony forming cells assessed as increase in CXCL12 level by qRT-PCR analysis; assay type: functional, cell-based
HUVEC [21] = test: Effect on pro-angiogenic property in human umbilical cord derived endothelial colony forming cells assessed as increase in ANGPT2 level by qRT-PCR analysis; assay type: functional, cell-based
HUVEC [22] = test: Effect on human umbilical cord derived endothelial colony forming cells assessed as decrease in H3K27me3 level by ChIP-qPCR analysis; assay type: functional, cell-based
HUVEC [23] = test: Effect on human umbilical cord derived endothelial colony forming cells assessed as reversal of increase in H3K4me3 level in presence of panobinostat measured after 24 hrs of drug removal by qRT-PCR analysis; assay type: functional, cell-based
HUVEC [24] = test: Effect on human umbilical cord derived endothelial colony forming cells assessed as reversal of decrease in H3 acetylation level in presence of panobinostat measured after 24 hrs of drug removal by qRT-PCR analysis; assay type: functional, cell-based
Mus musculus [25] = test: Activation of vasculogenesis in NOD/SCID immunodeficient mouse xenografted with drug pretreated human umbilical cord derived endothelial colony forming cells assessed as increase in formation of micro-capillaries in presence of panobinostat by H and E staining analysis; assay type: functional, organism-based
Outline: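 ECFCs (4 × 10^6 cells/mL), drug cocktail-pretreated or not, mixed into 1.5 mg/mL type I collagen gels, polymerized 30 min at 37°C, held 18 hr in drug-free medium, implanted into flanks of 6–12-week-old NOD/SCID mice. Explants harvested at 3 weeks; H&E and anti-human CD31 staining; closed hCD31+ capillaries counted per area, n = 6 mice per group, ±SEM.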

Mus musculus [26] = organism: Mus musculus; test: Effect on restoration of blood flow in athymic nude CD1 hindlimb ischemia mouse model in presence of panobinostat for 28 days by laser doppler perfusion imaging analysis; assay type: functional, organism-based; details: time 28.0 day
Outline: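 Left femoral artery ligated in 8-week-old female athymic nude CD1 mice; 5 × 10^5 ECFCs pretreated with the combination or vehicle, in 50 μL PBS, given as two intramuscular injections into adductor muscle after skin closure. Perfusion measured by laser Doppler pre-op, day 0 and later days; ischemic/non-ischemic ratio, n = 7–8 mice to day 14, 3–4 to day 28.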

Mus musculus [27] = test: In vivo upregulation of pro-angiogneic pathway in athymic nude CD1 hindlimb ischemia mouse model in presence of panobinostat treated for 28 days; assay type: functional, organism-based; details: time 28.0 day
HUVEC [28] = test: Effect on human umbilical cord derived endothelial colony forming cells assessed as decrease in H3 acetylation level in presence of panobinostat measured after removal of drug

Measured: Activity

CCCc1cc(C)[nH]c(=O)c1CNC(=O)c1cc(-c2ccnc(N3CCN(C)CC3)c2)cc2c1cnn2C(C)C
active: all assays above
